SENP8 block-1: SENP8 protease inhibition; Q96LD8; purified SENP8, Z-RLRGG-aminoluciferin cleavage, luminescence; inhibition, % at 10 µM; actives 1.2% (n = 330,000); AID 2540; in the data active = inhibition above about 50%
SENP8 block-2: SENP8 (human) protease inhibition. Q96LD8. inhibition, % at 20 µM. actives 0.64% (n = 360,000). AID 602440. recombinant SENP8, Nedd8 substrate fluorescence; in the data active = inhibition mostly above about 40%, no sharp cut-off; inactive = mostly below about 27%
SENP6 inh: blocks the human protease SENP6 | Q9GZR1 | Recombinant SENP6 catalytic domain, aminoluciferin luminescence | inhibition, % at 10 µM | actives 1.8% (n = 330,000) | AID 2599;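 active = inhibition above about 50% at the single tested dose, limit read from the data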;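 also: plate controls were DMSO wells with enzyme for no effect and DMSO wells lacking enzyme for full effect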
UCH37 inh: blocks the human deubiquitinase UCH37. purified proteasome/UCH37, Ub-AMC cleavage fluorescence. inhibition, % (test concentration not listed). actives 0.33% (n = 330,000);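 active = mean inhibition over replicate wells above about 20%, limit read from the data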;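 also: 0% = compound-free wells with enzyme and 100% = wells lacking proteasome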
Target sequence (Q9Y5K5 whole entry, looked up): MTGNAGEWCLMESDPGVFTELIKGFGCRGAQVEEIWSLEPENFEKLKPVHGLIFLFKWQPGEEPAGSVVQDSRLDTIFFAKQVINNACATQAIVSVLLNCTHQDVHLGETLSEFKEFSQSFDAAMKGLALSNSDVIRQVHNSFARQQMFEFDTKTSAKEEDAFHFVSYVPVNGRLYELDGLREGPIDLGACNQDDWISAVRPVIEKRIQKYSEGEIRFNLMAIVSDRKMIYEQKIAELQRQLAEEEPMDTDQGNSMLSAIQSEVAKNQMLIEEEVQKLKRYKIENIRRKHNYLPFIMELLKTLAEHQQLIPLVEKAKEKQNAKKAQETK
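Material: Human UCH37 enzyme supplied as purified proteasome complex | Schedule: 30 min compound-proteasome preincubation then 25 min substrate reaction, room temperature | Detection: AMC fluorescence from Ub-AMC cleavage, excitation 355 nm, emission 460 nm | Benchmarks: Wells without proteasome as full block, compound-free enzyme plus substrate as uninhibited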
SENP7 inh: inhibitors of human SENP7 protease; Q9BQF6; recombinant SENP7, Z-RLRGG-aminoluciferin luminescence, 40 min; inhibition, % at 5 µM; actives 1.5% (n = 330,000);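 active = inhibition above about 50% at the single test dose, limit read from the data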;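 also: plate controls were DMSO with enzyme for no effect and no enzyme buffer wells for full effect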
SENP1 inh: blocks the human SENP1 SUMO protease catalytic domain. recombinant SENP1 catalytic domain, CyPet-SUMO1-YPet FRET cleavage. AID 624204. actives 0.21% (n = 360,000). inhibition, % at 10 µM;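 active = inhibition at least 30% at 10 µM, raw YFP signal under a set limit, fluorescence ratio 0.5 to 1.5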;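 also: 0% = enzyme with DMSO and 100% = no enzyme wells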
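Test system: hSENP1 catalytic domain, recombinant; Amount: 20 pM final SENP1 enzyme; Medium: Tris pH 8 buffer plus EDTA, NaCl, BME, BSA, NP40, catalase; Schedule: 50 min enzyme reaction, room temperature, light-protected; Technique: FRET fluorescence in CFP and YFP emission channels; Controls: no-enzyme wells low, DMSO-plus-enzyme wells high control.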
SENP8 conf: confirmation of human SENP8 protease inhibitors. shares compounds with SENP7 inh. Recombinant SENP8, Z-RLRGG-aminoluciferin luminescence, 60 min. inhibition, % at 12.5 µM. actives 40% (n = 6,200);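 active = mean inhibition across replicates above about 50%, limit read from the data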
SENP6 confirm: human SENP6 inhibition, confirmed. AID 488915. actives 58% (n = 6,200). shares compounds with SENP7 inh. recombinant SENP6, Z-RLRGG-aminoluciferin luminescence. inhibition, % at 12.5 µM
SENP7 confirm: confirmation of human SENP7 protease inhibitors; AID 488917; shares compounds with SENP7 inh; inhibition, % at 12.5 µM; actives 69% (n = 6,200); recombinant SENP7, Z-RLRGG-aminoluciferin luminescence, 40 min
Casp3 SENP sel: selectivity test for SENP inhibitors: human caspase-3 inhibition; inhibition, % at 12.5 µM; shares compounds with SENP7 inh; actives 60% (n = 6,200); purified caspase-3, Z-DEVD-aminoluciferin luminescence, 60 min;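 active = mean inhibition above about 50%, limit read from the data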;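 also: plate controls were enzyme with DMSO for no effect and wells without caspase-3 for full effect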
Target sequence (P42574 28-227 limits assumed): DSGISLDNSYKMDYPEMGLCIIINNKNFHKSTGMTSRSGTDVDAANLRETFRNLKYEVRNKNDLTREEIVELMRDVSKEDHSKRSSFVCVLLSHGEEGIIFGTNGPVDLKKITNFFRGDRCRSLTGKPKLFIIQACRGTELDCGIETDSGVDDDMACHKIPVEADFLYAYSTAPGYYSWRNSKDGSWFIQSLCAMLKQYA
SENP luc ctr: interferes with luciferase luminescence in SENP counter-screen. shares compounds with SENP7 inh. Pre-incubated SENP8/Z-RLRGG-aminoluciferin, luciferase luminescence interference. inhibition, % at 12.5 µM. actives 39% (n = 6,200);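 active = mean inhibition above about 50% when retested at one dose, limit read from the data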;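 also: plate controls were DMSO wells with completed reaction for no effect and substrate without enzyme for full effect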
The depositor's hits bear a star; x = not tested or not shown. The list is not random: actives were taken first. Their share in the collection is about 2.6%.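 The calls were made as follows, unless noted: active = mean inhibition above about 50% in the one-dose retest (limit read from the data); inactive = the rest.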

SMILES	SENP8 block-1	SENP8 block-2	SENP6 inh	UCH37 inh	SENP7 inh	SENP1 inh	SENP8 conf	SENP6 confirm	SENP7 confirm	Casp3 SENP sel	SENP luc ctr
CN(CCC#N)c1ccc(/C=C(\C#N)c2ccccn2)cc1	80*	-15	76*	6	1	-27	91*	92*	99*	89*	92*
CC(=NN=c1scc(C)n1Cc1ccco1)c1cccc([N+](=O)[O-])c1	x	x	x	6	x	x	x	x	x	x	x
O=C(Nc1cccc2ccccc12)/C(Cl)=C/c1ccccc1	-15	19	12	2	9	0	x	x	x	x	x
O=C(NN=Cc1ccccn1)c1cc(C2CC2)nc2ccccc12	x	x	x	4	x	x	x	x	x	x	x
CC(=NNC(=O)COc1ccccc1F)c1cc2ccccc2o1	x	x	x	-1	x	x	x	x	x	x	x
CCOC(=O)c1c(N)sc(C(=O)Nc2ccccc2)c1C	73*	-29	84*	0	85*	3	-23	81*	97*	84*	83*
COc1ccc(C=Nn2c(=S)n(C)c3ccccc32)cc1OC	x	x	x	4	x	x	x	x	x	x	x
Cc1ncc(CO)c(C=NN=Cc2ccccc2O)c1O	x	x	x	4	x	x	x	x	x	x	x
CC(=O)c1sc(NC(=O)c2cccs2)nc1C	45	-24	62*	5	62*	-2	14	52*	81*	84*	3
CCN(CC)CCNC(=O)c1ccc(N2CCCCC2)c(NS(=O)(=O)c2ccc(C)cc2)c1	7	-23	-18	-1	8	-1	x	x	x	x	x
O=C(O)c1ccc(N/N=C/c2ccc(OC(=O)c3cccc(Cl)c3)cc2)cc1	80*	3	6	x	12	-1	15	21	-3	20	6
C=CCn1c(/N=C/c2ccc(N(C)C)cc2)nc2ccccc21	71*	6	77*	x	6	-32	81*	78*	94*	75*	85*
O=[N+]([O-])c1ccc(N2CCN(Cc3ccccc3)CC2)s1	2	31	11	7	0	-20	x	x	x	x	x
O=C(Nc1ncccc1Cl)c1ccc2c(c1)OCCO2	22	21	-27	2	27	-1	x	x	x	x	x
c1ccc(-c2cc3ccccc3[nH]2)cc1	30	-388	39	0	21	5	x	x	x	x	x
CC(=O)c1ccc(N=Nc2ccc(C)cc2)cc1	82*	22	85*	6	87*	2	61*	62*	79*	68*	48
Cn1cccc1C(=O)NCCc1ccccc1	36	11	67*	-2	57*	0	43	44	80*	83*	59*
O=C(CCS(=O)(=O)Cc1ccccc1)Nc1ncc([N+](=O)[O-])s1	84*	7	88*	5	83*	-12	-1	83*	97*	71*	82*
NNc1nc2c(-c3ccc(F)cc3)nnn2c2ccccc12	92*	-440	97*	-76	92*	-31	22	81*	71*	78*	31
CCc1cc(C(=O)NNC(=S)Nc2ccccc2C)cs1	36	13	60*	6	28	0	33	30	19	14	38
C=C(C)C(O)CC/C(C)=C/Cc1c(O)ccc(C(=O)/C=C/c2ccc(O)cc2)c1O (stereo not drawn)	90*	36	88*	7	65*	8	97*	96*	99*	37	39
CC(C)[C@H](NC(=O)OC(C)(C)C)C(=O)NN=Cc1ccc2nccnc2c1	x	x	x	3	x	x	x	x	x	x	x
C(=N\Nc1nc2ccccc2s1)/c1cccs1	89*	-44	95*	x	93*	0	37	88*	100*	71*	82*
Cc1ccc(NC(=O)Nc2ccccc2C(=O)NCc2ccccc2)cc1	42	-145	25	3	73*	-2	13	19	76*	56*	48
CN=C1S/C(=C\c2ccc(O)c(Br)c2)C(=O)N1C	97*	-10	97*	4	100*	-68	99*	100*	102*	98*	80*
SMILES	SENP8 block-1	SENP8 block-2	SENP6 inh	UCH37 inh	SENP7 inh	SENP1 inh	SENP8 conf	SENP6 confirm	SENP7 confirm	Casp3 SENP sel	SENP luc ctr
Cc1cc(O)c(C=Nc2ccc(N3CCOCC3)cc2)c(C)c1Cl	38	22	57*	4	82*	98	10	11	8	28	3
O=C(NN=Cc1c(Cl)cccc1Cl)c1ccc(F)cc1	x	x	x	2	x	x	x	x	x	x	x
CC(=NOCC(=O)Nn1c(C)nc2ccccc2c1=O)c1cccs1	x	x	x	3	x	x	x	x	x	x	x
Nc1nonc1-n1nnc(C(=O)NN=Cc2cccc(Cl)c2)c1-c1cccs1	x	x	x	0	x	x	x	x	x	x	x
CC(C)c1ccc(C=NNC(=O)C(=O)NCCCN2CCOCC2)cc1	x	x	x	3	x	x	x	x	x	x	x
CCOc1ccc(/C=C2/SC(=O)NC2=S)cc1	45	12	74*	10	10	-8	19	20	41	8	22
CCOc1ccc2oc(C(=O)Nc3nccs3)c(C)c2c1	22	-186	11	-70	78*	-23	19	14	26	39	11
Cc1nc2ccccc2n1N=Cc1ccc([N+](=O)[O-])s1	x	x	x	4	x	x	x	x	x	x	x
O=C(O)c1ccc(N/N=C/c2cccc(C(F)(F)F)c2)cc1	66*	-55	74*	x	46	1	80*	70*	95*	25	90*
Cc1ccc(NC(=O)COc2ccc3c(c2)CCC3)nc1	-16	2	15	3	-3	2	x	x	x	x	x
O=C(NN=Cc1cccnc1)c1cccc(F)c1	x	x	x	0	x	x	x	x	x	x	x
Cn1cccc1C=Nn1c(-c2ccc(Cl)cc2Cl)n[nH]c1=S	x	x	x	5	x	x	x	x	x	x	x
COc1cc(/C=C2/C(=N)N3C(SC)=NSC3=NC2=O)ccc1OC(=O)c1ccco1	64*	8	53*	6	8	-80	75*	73*	92*	68*	13
Cc1ccc(C(=O)Nc2nc3ccccc3[nH]2)cc1	93*	-3	93*	-1	97*	4	10	8	-4	48	10
O=C(NN=Cc1cccc(Br)c1)C1CC(=O)N(c2ccccc2)C1 (stereo not drawn)	x	x	x	2	x	x	x	x	x	x	x

Source: PubChem BioAssay (several laboratories)
